Drawing on ChEMBL document CHEMBL1138684, “Determinants of retinoid X receptor transcriptional antagonism” (J Med Chem, 2004), this text covers IC50 and Relative activation for 7 compounds.

SMILES strings stand for the structures.

The target in experiment [1] is T1, Retinoic acid receptor RXR-alpha (Homo sapiens, UniProt P19793).
T1 sequence (P19793 whole entry): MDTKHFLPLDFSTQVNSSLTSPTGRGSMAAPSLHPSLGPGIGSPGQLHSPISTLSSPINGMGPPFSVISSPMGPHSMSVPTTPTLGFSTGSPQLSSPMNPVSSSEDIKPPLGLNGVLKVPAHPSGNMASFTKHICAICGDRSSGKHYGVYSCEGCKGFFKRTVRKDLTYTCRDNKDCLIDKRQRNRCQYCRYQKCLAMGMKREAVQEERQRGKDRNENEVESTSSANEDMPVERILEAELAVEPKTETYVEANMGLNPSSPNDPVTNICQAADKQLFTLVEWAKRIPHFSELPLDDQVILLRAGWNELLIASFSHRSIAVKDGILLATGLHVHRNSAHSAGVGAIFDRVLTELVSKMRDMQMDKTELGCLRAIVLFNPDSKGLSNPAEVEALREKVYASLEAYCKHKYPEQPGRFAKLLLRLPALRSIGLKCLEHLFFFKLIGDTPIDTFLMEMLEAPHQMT
The experiment in a line: Inhibition of [3H]9-cis-retinoic acid binding to human retinoid X receptor alpha ligand-binding domain expressed in Escherichia coli.

Experiment [2] addresses T2, Retinoic acid receptor beta (Homo sapiens) (UniProt P10826).
T2 sequence (whole entry): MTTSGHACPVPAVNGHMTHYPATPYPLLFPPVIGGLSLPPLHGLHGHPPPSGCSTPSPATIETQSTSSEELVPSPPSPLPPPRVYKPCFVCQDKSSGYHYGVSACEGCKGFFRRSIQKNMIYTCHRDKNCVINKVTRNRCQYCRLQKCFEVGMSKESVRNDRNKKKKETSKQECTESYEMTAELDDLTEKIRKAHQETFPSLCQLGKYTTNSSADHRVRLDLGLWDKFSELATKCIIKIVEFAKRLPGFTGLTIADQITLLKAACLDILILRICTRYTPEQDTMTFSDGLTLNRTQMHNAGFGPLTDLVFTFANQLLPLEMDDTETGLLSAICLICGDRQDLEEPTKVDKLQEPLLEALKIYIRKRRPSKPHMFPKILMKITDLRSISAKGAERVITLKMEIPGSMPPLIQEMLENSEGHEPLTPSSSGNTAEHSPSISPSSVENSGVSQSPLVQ
Nature of the experiment: Antagonism of retinoic acid receptor beta activity induced by retinoic acid at 10e-5 M. In kind it is functional. Summed up: (§1)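 CV-1 cells kept in DMEM with 10% FCS and seeded 16-24 h before calcium precipitation cotransfection: RARα, β or γ vector (100 µg) with (TREpal)2-tk-CAT or CRBP-I-tk-CAT reporter (200 µg), plus β-gal vector. At 20 h, medium switched to 5% charcoal-stripped FCS. Cells got 1 × 10^-7 M trans-RA ± test agent for 24 h. CAT normalized to β-gal, as % of trans-RA alone.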

The target in experiment [3] is T2, Retinoic acid receptor beta (Homo sapiens). The experiment in a line: Antagonism of retinoic acid receptor beta activity induced by retinoic acid at 10e-6 M. In kind it is functional. An outline of the steps: as §1
The target is the same in experiment [4]. The experiment in a line: Antagonism of retinoic acid receptor beta activity induced by retinoic acid at 10e-7 M. In kind it is functional. An outline of the steps: as §1
In experiment [5] the target is T3, Retinoic acid receptor alpha (Homo sapiens) (UniProt P10276).
T3 sequence (whole entry): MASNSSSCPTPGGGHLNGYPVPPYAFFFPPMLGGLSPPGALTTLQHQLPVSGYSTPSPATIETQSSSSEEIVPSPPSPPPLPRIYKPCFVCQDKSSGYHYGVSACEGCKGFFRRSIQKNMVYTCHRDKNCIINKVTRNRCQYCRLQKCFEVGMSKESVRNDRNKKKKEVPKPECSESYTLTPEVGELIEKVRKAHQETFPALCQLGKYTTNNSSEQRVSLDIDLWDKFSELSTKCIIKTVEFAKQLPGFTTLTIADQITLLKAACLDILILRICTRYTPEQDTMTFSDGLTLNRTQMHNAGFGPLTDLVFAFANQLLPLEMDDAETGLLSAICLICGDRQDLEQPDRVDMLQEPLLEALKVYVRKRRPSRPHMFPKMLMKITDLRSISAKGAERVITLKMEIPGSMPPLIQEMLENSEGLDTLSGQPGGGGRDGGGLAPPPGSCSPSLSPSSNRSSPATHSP
The experiment in a line: Antagonism of retinoic acid receptor alpha activity induced by retinoic acid at 10e-5 M. In kind it is functional. Summed up:
as §1

Experiment [6] deals with T3, Retinoic acid receptor alpha (Homo sapiens). Nature of the experiment: Antagonism of retinoic acid receptor alpha activity induced by retinoic acid at 10e-6 M. In kind it is functional. Summed up: as §1
Experiment [7] has the same target. The experiment in a line: Antagonism of retinoic acid receptor alpha activity induced by retinoic acid at 10e-7 M. In kind it is functional. Summed up: as §1
Experiment [8] addresses T4, Retinoic acid receptor gamma (Homo sapiens) (UniProt P13631).
T4 sequence (whole entry): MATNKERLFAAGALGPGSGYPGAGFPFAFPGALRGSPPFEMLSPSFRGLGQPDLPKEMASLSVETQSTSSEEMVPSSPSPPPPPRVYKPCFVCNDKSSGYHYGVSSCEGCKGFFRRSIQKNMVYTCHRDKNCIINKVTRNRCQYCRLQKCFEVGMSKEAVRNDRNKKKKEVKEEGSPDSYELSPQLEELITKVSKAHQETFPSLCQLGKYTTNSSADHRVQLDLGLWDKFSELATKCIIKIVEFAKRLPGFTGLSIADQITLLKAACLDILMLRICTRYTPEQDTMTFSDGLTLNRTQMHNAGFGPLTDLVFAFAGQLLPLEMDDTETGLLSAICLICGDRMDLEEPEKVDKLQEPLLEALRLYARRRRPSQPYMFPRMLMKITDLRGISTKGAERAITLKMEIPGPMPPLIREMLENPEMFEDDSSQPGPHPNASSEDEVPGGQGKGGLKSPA
The experiment in a line: Antagonism of retinoic acid receptor gamma activity induced by retinoic acid at 10e-5 M. In kind it is functional. Summed up:
as §1

The target in experiment [9] is T4, Retinoic acid receptor gamma (Homo sapiens). Nature of the experiment: Antagonism of retinoic acid receptor gamma activity induced by retinoic acid at 10e-6 M. In kind it is functional. An outline of the steps:
as §1

Experiment [10] has the same target. The experiment in a line: Antagonism of retinoic acid receptor gamma activity induced by retinoic acid at 10e-7 M. In kind it is functional. An outline of the steps: as §1
Experiment [11] concerns the target T5, Retinoic acid receptor RXR-alpha (Homo sapiens) (UniProt P19793).
T5 sequence (whole entry): T1 sequence (P19793 whole entry)
The experiment in a line: Antagonism of retinoid X receptor alpha activity induced by retinoic acid […] at 10e-5 M. In kind it is functional. Summed up: (§2)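 CV-1 cells in DMEM/10% FCS, cotransfected by calcium precipitation with RXRα vector (20 µg), CRBP-II-tk-CAT reporter (200 µg) and β-gal vector. At 20 h, medium changed to 5% charcoal-stripped FCS. Cells treated 24 h with 1 × 10^-7 M 9-cis-RA ± test agent. CAT activity normalized to β-gal, expressed relative to 9-cis-RA alone as 100%.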

For experiment [12], the target named is T5, Retinoic acid receptor RXR-alpha (Homo sapiens). Nature of the experiment: Antagonism of retinoid X receptor alpha activity induced by retinoic acid […] at 10e-6 M. In kind it is functional. Summed up: as §2
The target is the same in experiment [13]. Nature of the experiment: Antagonism of retinoid X receptor alpha activity induced by retinoic acid […] at 10e-7 M. In kind it is functional. Summed up: as §2

For the compound `CCCOc1cc2c(cc1C(=C1CC1)c1ccc(C(=O)O)cn1)C(C)(C)CCC2(C)C`, the IC50 (commonly the point on the concentration scale where inhibition reaches its midpoint) in experiment [1] came to 6 nM.
The same measure, in the same setting: the same measure for `CCCCOc1cc2c(cc1C(=C1CC1)c1ccc(C(=O)O)cn1)C(C)(C)CCC2(C)C`: 10 nM; for `Cc1cc2c(cc1C(=C1CC1)c1ccc(C(=O)O)cc1)C(C)(C)CCC2(C)C`: 21 nM.
On to `CCCCOc1cc2c(cc1C(=C1CC1)c1ccc(C(=O)O)cc1)C(C)(C)CCC2(C)C`, for which the IC50 in experiment [1] stood at 270 nM.
Take `CCCOc1cc2c(cc1C(=C1CC1)c1ccc(C(=O)O)cc1)C(C)(C)CCC2(C)C`: the concentration for half-maximal inhibition (IC50) in experiment [1] stood at 120 nM.
Consider `CCCCc1cc2c(cc1C(=C1CC1)c1ccc(C(=O)O)cc1)C(C)(C)CCC2(C)C`, for which the Relative activation stood at 65% in experiment [2]; 88% in experiment [3]; 98% in experiment [4]; 22% in [5]; 45% in experiment [6]; 82% in experiment [7]. The Relative activation in experiment [8] was 91%; in [9] it was 99%; in experiment [10] it was 95%; in experiment [11], 48%; in experiment [12] it was 88%; in [13], 115%. Further, in [1], the half-inhibitory concentration (IC50) was 500 nM.
Regarding `C=C(c1ccc(C(=O)O)cc1)c1cc2c(cc1CCCC)C(C)(C)CCC2(C)C`, the Relative activation in [2] was determined as 84%; in experiment [3], 102%; in [4] it was 94%; in experiment [5], 20%; in experiment [6], 30%; in experiment [7], 75%. The Relative activation in experiment [8] is 110%; in experiment [9], 94%; in [10], 89%; in experiment [11], 150%; in experiment [12], 130%; in experiment [13], 114%.
